# The list is not random: actives were taken first. Their share in the collection is about 1.9%.
# TDP2 inh = human TDP2 enzyme inhibitors, primary screen, biochemical, epi absorbance, recombinant enzyme; 370,000 tested, 0.34% active; inhibition, % at 12.8 µM; AID 720702, 2013; T5PNP hydrolysis, p-nitrophenol absorbance 415 nm; Tyrosyl-DNA phosphodiesterase 2 (Homo sapiens), O95551;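 active = inhibition above the mean of all tested compounds plus 3 SD, set per campaign, cut at about 25% in these data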;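 note: 0% = DMSO with enzyme and 100% = buffer with substrate but no TDP2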
#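 test system = human TDP2 enzyme | input = TDP2 enzyme at 120 nM final | medium = 50 mM Tris-HCl pH 7.5 with Mg2+, KCl, DTT, BSA | also added = T5PNP substrate, 5 mM | times = 2 h at 37 °C | technique = epi absorbance | benchmarks = high control without enzyme, low control DMSO plus TDP2 | replication = each compound tested once, singlicate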
# Casp6 inh = human caspase-6 inhibitors, primary screen, biochemical, VEID-R110 fluorescence, single point, set 2. P55212. purified caspase-6, Z-VEID-R110 cleavage fluorescence. inhibition, % at 12.5 µM. 350,000 tested, 0.53% active;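 active = mean inhibition across replicates at least about 35%, with every replicate also reaching that limit, limit read from the data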;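 note: 0% = median of neutral control wells and 100% = no fluorescence left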
# LEDGF integ inh = blockers of LEDGF/p75-dependent integrase strand transfer – biochemical, TR-FRET, high throughput, primary screen; AID 743269, 2014; TR-FRET IN-LEDGF/p75 DNA integration, Eu/Cy5; inhibition, % at 3.7 µM; HIV-1 integrase (with human LEDGF/p75); 370,000 tested, 0.64% active;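 active = inhibition above the screen-wide mean plus 3 SD, cut at about 13% in these data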;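 note: signal is the Cy5 over europium emission ratio at 671 and 618 nm; 0% = plate median of compound wells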
# NSD2 inh = NSD2 histone methyltransferase inhibitors, primary screen, biochemical, AlphaScreen, single concentration, set 2 | 310,000 tested, 0.54% active | inhibition, % at 12.5 µM | AID 743445, 2014 | Histone-lysine N-methyltransferase NSD2 (Homo sapiens), O96028 | NSD2 peptide methylation, 120 min; in the data active = inhibition above about 50%
# Target sequence (O96028 whole entry, looked up): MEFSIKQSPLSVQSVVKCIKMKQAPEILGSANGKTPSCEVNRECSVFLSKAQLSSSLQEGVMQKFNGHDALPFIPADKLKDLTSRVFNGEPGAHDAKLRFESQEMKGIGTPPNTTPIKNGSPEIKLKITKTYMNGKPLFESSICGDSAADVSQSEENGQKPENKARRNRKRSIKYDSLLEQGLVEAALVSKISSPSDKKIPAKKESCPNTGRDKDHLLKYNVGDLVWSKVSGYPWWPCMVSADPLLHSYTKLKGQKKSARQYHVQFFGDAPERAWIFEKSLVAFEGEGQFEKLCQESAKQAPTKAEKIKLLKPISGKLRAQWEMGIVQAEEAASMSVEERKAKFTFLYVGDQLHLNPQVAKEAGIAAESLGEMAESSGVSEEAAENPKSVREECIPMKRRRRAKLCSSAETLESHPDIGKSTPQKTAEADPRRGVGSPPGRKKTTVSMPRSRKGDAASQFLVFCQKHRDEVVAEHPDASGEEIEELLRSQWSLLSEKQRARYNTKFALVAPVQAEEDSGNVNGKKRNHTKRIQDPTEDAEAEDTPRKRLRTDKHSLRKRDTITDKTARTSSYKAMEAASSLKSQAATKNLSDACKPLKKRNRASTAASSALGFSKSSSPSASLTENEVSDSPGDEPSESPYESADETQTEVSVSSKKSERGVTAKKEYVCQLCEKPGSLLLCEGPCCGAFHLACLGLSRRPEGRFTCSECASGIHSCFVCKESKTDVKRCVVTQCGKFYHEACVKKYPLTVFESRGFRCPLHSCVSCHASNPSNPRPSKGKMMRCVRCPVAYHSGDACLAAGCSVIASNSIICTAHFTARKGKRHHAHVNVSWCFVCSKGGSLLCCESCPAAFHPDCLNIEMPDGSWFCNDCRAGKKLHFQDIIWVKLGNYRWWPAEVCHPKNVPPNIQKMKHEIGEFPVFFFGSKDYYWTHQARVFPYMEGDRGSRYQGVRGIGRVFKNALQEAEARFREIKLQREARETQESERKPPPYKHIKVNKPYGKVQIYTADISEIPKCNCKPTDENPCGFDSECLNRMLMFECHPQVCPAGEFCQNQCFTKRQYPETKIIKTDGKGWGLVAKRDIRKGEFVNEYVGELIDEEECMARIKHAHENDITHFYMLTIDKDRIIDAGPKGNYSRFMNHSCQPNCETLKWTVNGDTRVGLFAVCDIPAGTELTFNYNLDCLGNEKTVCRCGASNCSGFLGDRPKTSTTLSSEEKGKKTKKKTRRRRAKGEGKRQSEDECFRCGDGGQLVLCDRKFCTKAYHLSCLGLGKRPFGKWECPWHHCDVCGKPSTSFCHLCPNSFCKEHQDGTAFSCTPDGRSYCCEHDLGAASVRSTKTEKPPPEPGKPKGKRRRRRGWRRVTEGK
# UHRF1 MBD2 ctr = UHRF1 methylated DNA binding inhibitors, primary screen, counter-screen for MBD2 inhibitor project, biochemical, TR-FRET, human UHRF1, single concentration. 370,000 tested, 0.75% active. UHRF1 binding to methylated oligo. AID 687016, 2013. inhibition, % at 4.4 µM. E3 ubiquitin-protein ligase UHRF1 (Homo sapiens), Q96T88; in the data active = inhibition above about 21%;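 note: UHRF1 SRA domain binding a hemimethylated CpG hairpin DNA probe; 0% = median of test compound wells and 100% = reference inhibitor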
# MBD2 inh = inhibitors of MBD2 binding to methylated DNA, primary screen, biochemical, TR-FRET, DNA-binding domain, human; 370,000 tested, 0.31% active; MBD2 binding to methylated oligonucleotide; inhibition, % at 4.4 µM; AID 686964, 2013; Methyl-CpG-binding domain protein 2 (Homo sapiens), Q9UBB5; in the data active = inhibition above about 13%
# TDP2 inh conf = human TDP2 enzyme inhibitors, retest, confirmation, biochemical, epi absorbance, recombinant enzyme. shares compounds with TDP2 inh. inhibition, % at 12.8 µM. absorbance read-out. 1,100 tested, 22% active. AID 743263, 2014; in the data active = inhibition above about 25%;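 note: 0% = vehicle with enzyme and 100% = no enzyme buffer only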
# IN multimer act = HIV-1 IN multimer formation enhancers, counter-screen for LEDGF/p75 integration inhibitor project, biochemical, TR-FRET. 2,000 tested, 17% active. activation, % at 7.7 µM. AID 1053131, 2014. shares compounds with LEDGF integ inh. TR-FRET HIV-1 integrase multimerization; in the data active = activation above about 8.9%
# TRFRET interf = TR-FRET optical interference artefacts, confirmation, artefact control for LEDGF/p75-dependent integration inhibitor project, biochemical, HIV-1 IN multimerization | shares compounds with LEDGF integ inh | TR-FRET optical interference counterscreen | inhibition, % at 7.7 µM | 2,000 tested, under 10 active | AID 1053135, 2014;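 active = inhibition above the mean over all tested compounds plus 3 SD, which no compound reached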;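 note: 0% = integrase with antibodies and DMSO and 100% = antibodies without integrase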
# IN-LEDGF confirm = inhibitors of HIV-1 IN-LEDGF/p75 DNA integration, confirmation, biochemical, TR-FRET | TR-FRET LEDGF/p75-dependent HIV-1 integration | shares compounds with LEDGF integ inh | 2,000 tested, 36% active | inhibition, % at 3.7 µM; in the data active = inhibition above about 14%
# Alpha artifact = AlphaScreen signal interference with preloaded methylated product, dose response, artefact control for NSD2 inhibitor project, biochemical, cherry-picked samples; shares compounds with NSD2 inh; AlphaScreen artifact counterscreen, preloaded methylated H4 peptide; AC35, µM (titrated, usually from 10 µM), for inactives: top-dose activity change, negative = signal loss; 1,500 tested, 9.4% active; AID 1053174, 2014; call rule not given here
# The depositor's hits bear a star; x = no result shown.
SMILES,TDP2 inh,Casp6 inh,LEDGF integ inh,NSD2 inh,UHRF1 MBD2 ctr,MBD2 inh,IN multimer act,TRFRET interf,IN-LEDGF confirm,others
Cc1nnc(N/N=C\c2ccc(-c3cccc(C(=O)O)c3)o2)n1N,59.1*,12.6,52.7*,95.4*,5.5,-4.8,5.4,-19.3,0.2,TDP2 inh conf=7.6;Alpha artifact=3.5%
Cc1ccc(C(=O)NC2(O)C(=O)c3ccccc3C2=O)cc1C,73.5*,21.6,4.0,110.3*,-1.4,-9.9,x,x,x,TDP2 inh conf=74.6*;Alpha artifact=3.1%
CC(=O)c1c(C)[nH]c(C(=O)OCc2cccc(C)c2)c1C,-5.6,-2.9,0.9,2.5,0.4,5.8,x,x,x,
CC1OC(Nc2cccc3ccccc23)C(O)C(O)C1O (configuration not stated),33.8*,x,36.3*,64.6*,-4.5,-7.6,2.5,-12.6,5.2,TDP2 inh conf=14.4;Alpha artifact=-1.7%
CC1(C)C=C2C(=NN(c3ccccc3)C(N)=C2C#N)CO1,47.4*,83.5*,-4.3,100.4*,-3.7,-1.6,x,x,x,TDP2 inh conf=52.6*;Alpha artifact=-8.6%
O=C(CC1CC1)N[C@@H]1CC[C@@H](CCNS(=O)(=O)c2ccc(F)cc2)O[C@H]1CO,x,1.4,x,x,x,x,x,x,x,
O=C1C(=C(I)I)c2ccccc2-c2ccccc21,97.8*,23.6,-20.4,131.2*,-0.5,-3.9,x,x,x,TDP2 inh conf=88.4*;Alpha artifact=-16.2%
CC1=NN(c2ccccc2)C(=O)/C1=C/c1cccs1,70.5*,x,46.1*,14.0,17.6,9.8,3.0,-10.8,-1.1,TDP2 inh conf=22.1
C[C@@H]1CN([C@@H](C)CO)C(=O)c2cc(NC(=O)Nc3cccc4ccccc34)ccc2O[C@@H]1CN(C)Cc1ccc(C(F)(F)F)cc1,x,-1.3,x,x,x,x,x,x,x,
CCCNC(=O)N1[C@H](CO)[C@H](c2ccccc2)[C@@H]1CNC(=O)C1CCCC1,x,-2.7,x,x,x,x,x,x,x,
O=C(NC1(O)C(=O)c2ccccc2C1=O)c1ccc(C(F)(F)F)cc1,37.2*,26.1,5.5,107.9*,-2.3,-9.2,x,x,x,TDP2 inh conf=83.1*;Alpha artifact=0.0%
CC(C)C[C@H]1COCc2cn(nn2)CC[C@@H](Cc2ccccc2)C(=O)N1,x,-1.6,x,x,x,x,x,x,x,
COc1ccccc1C#Cc1cnc2c(c1)C(=O)N([C@@H](C)CO)C[C@@H](C)[C@@H](CN(C)S(=O)(=O)c1cn(C)cn1)O2,x,-0.3,x,x,x,x,x,x,x,
CN=C(Nc1cc(C)nn1CCC#N)c1ccccc1,7.8,4.2,-0.1,-3.0,0.3,-0.4,x,x,x,
O=C1C=C(Nc2cccnc2)c2ccccc2C1=O,71.8*,95.9*,29.3*,98.8*,1.1,-26.1,4.0,-14.1,55.2*,TDP2 inh conf=59.0*;Alpha artifact=0.4%
CN(C)c1ccc(N=C/C=C2\N(C)c3ccccc3C2(C)C)cc1,3.3,x,14.7*,45.6,-9.0,-18.9,6.1,-30.7,-10.0,
C[C@@H]1CN([C@H](C)CO)C(=O)Cc2cc(NC(=O)Nc3ccc(F)cc3)ccc2O[C@H]1CN(C)Cc1ccc(Cl)c(Cl)c1,x,1.0,x,x,x,x,x,x,x,
CC(=O)N1[C@@H]2Cn3c(ccc(C4=CCCC4)c3=O)[C@H]1[C@@H](C(=O)NCC1CC1)[C@@H]2CO,x,1.7,x,x,x,x,x,x,x,
O=C1C(Nc2cccc(O)c2)=C(N2CCCCC2)C(=O)c2ccccc21,50.7*,x,19.6*,64.1*,12.9,-6.4,-1.0,3.6,36.8*,TDP2 inh conf=51.6*;Alpha artifact=-13.1%
Cc1[nH][nH]c(=O)c1C(c1ccc(-c2ccc(Cl)c(C(=O)O)c2)o1)c1c(C)[nH][nH]c1=O,50.9*,x,8.4,131.4*,16.3,-0.4,x,x,x,TDP2 inh conf=-4.8;Alpha artifact=1.9%
O=C(COC(=O)c1ccccc1SCC(=O)N1CCCC1)NC1CCCCC1,26.0*,24.8,2.5,4.2,-1.3,0.7,x,x,x,TDP2 inh conf=4.3
O=C1C=C(Nc2ccccc2O)c2ccccc2C1=O,60.6*,41.4*,28.1*,94.4*,-7.7,-28.8,18.7*,-66.1,37.0*,TDP2 inh conf=53.8*;Alpha artifact=-0.5%
C[C@@H]1CCCCO[C@H](CN(C)C(=O)CCC(F)(F)F)[C@@H](C)CN([C@H](C)CO)C(=O)c2cc(NS(=O)(=O)c3ccc(F)cc3)ccc2O1,x,8.0,x,x,x,x,x,x,x,
O=C(CCn1c(=O)oc2ccc(Cl)cc21)N1CCN(Cc2ccccc2)CC1,-20.0,1.3,-3.3,-1.4,3.1,3.1,x,x,x,
Clc1cccc(OCCn2cncn2)c1Cl,-1.7,x,-1.1,x,-0.7,0.3,x,x,x,
N#CC1=C(c2ccccc2)/C(=C/c2ccccc2)OC1=O,20.7,x,-0.4,2.2,-2.4,2.0,x,x,x,
Cc1ccc(S(=O)(=O)Nc2ccc3c(c2)C(=O)N([C@@H](C)CO)C[C@@H](C)[C@@H](CN(C)S(=O)(=O)c2ccc(F)cc2)OCCCC[C@H](C)O3)cc1,x,3.7,x,x,x,x,x,x,x,
C[n+]1c(-c2ccccc2)cc2c(=Cc3ccccc3)c3ccccc3n21,36.2*,52.7*,28.1*,24.4,6.1,-10.3,3.9,-14.3,45.3*,TDP2 inh conf=46.8*
Fc1ccc(-c2cnc[nH]2)cc1,6.1,x,0.3,1.4,17.7,7.9,x,x,x,

# Compound activity: PubChem, several laboratories
